How the values were obtained:
[1] = molecular target: T1, Sterol O-acyltransferase 1 (Rattus norvegicus) (UniProt O70536); assay: In vitro percentage inhibition against ACAT derived from rat adrenals; settings: concentration not given here
T1 sequence (whole entry): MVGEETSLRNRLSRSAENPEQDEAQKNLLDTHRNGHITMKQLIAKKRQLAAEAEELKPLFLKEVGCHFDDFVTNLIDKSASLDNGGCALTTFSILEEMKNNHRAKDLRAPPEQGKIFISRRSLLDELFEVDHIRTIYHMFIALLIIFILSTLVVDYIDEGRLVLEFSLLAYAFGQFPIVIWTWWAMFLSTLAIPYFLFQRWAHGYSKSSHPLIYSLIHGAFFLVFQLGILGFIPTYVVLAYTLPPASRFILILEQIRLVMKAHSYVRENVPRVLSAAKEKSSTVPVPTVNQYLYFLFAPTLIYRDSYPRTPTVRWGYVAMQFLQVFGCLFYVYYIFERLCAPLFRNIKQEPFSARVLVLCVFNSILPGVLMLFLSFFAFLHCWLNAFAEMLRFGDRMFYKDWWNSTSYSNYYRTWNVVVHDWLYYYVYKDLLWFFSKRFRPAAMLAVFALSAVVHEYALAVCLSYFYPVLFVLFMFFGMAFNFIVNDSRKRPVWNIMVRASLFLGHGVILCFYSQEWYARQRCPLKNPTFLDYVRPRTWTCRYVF
In short: (§1)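 Rat adrenal 1000g supernatant (microsomal ACAT) in 0.2 M KH2PO4 pH 7.4 with BSA; test compound at final 5.2 µg/mL, preincubated 37 °C 10 min; [14C]oleoyl-CoA (0.4 µCi) added, 37 °C 30 min. Cholesteryl ester separated by TLC, scintillation counted; mean percent inhibition against compound-free control.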

[2] = molecular target: T1, Sterol O-acyltransferase 1 (Rattus norvegicus); assay: Liver hypolipidemic activity in rats; format: functional
In short: (§2)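 Male CD-1 Sprague-Dawley rats, 140–150 g, fed 1% cholesterol/0.5% cholic acid diet with compound admixed at 0.01% (about 10 mg/kg/day) for 7 days. Serum and liver cholesterol measured by Technicon autoanalyzer methods; expressed as percent of control.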

[3] = molecular target: T2, Sterol O-acyltransferase 1 (Rattus norvegicus, UniProt O70536); assay: In vitro inhibitory concentration against ACAT derived from rat adrenals
T2 sequence (O70536 whole entry): T1 sequence (whole entry)
In short: (§3)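 Rat adrenal homogenate in 0.2 M KH2PO4 buffer pH 7.4, 1000g supernatant (microsomal fraction) as enzyme; preincubated with BSA and test compound at graded concentrations, 37 °C 10 min, then [14C]oleoyl-CoA 0.4 µCi, 37 °C 30 min. Lipids extracted, cholesteryl ester isolated by TLC and counted. Triplicate tubes per concentration; IC50 by linear regression of means.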

[4] = molecular target: T1, Sterol O-acyltransferase 1 (Rattus norvegicus); assay: Serum hypolipidemic activity in rats; format: functional; in short: as §2
[5] = molecular target: T1, Sterol O-acyltransferase 1 (Rattus norvegicus); assay: In vitro percentage inhibition against Acyl coenzyme A:cholesterol acyltransferase derived from rat adrenals; settings: concentration not given here
[6] = molecular target: T1, Sterol O-acyltransferase 1 (Rattus norvegicus); assay: In vitro percentage inhibition againstAcyl coenzyme A:cholesterol acyltransferase derived from rat adrenals; settings: concentration not given here; in short: as §1
[7] = molecular target: T2, Sterol O-acyltransferase 1; assay: In vitro inhibitory concentration against acyl coenzyme A:cholesterol acyltransferase derived from rat adrenals; in short: as §3
Oryctolagus cuniculus [8] = assay: Compound was evaluated for rabbit serum cholesterol level at dose 11 mg/kg per day on day 0; format: functional
In short: (§4)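 Male New Zealand rabbits (2.5–3.0 kg) on rabbit pellets with 0.4% cholesterol and peanut oil for one week, then bled and grouped by plasma sterol. Drug mixed in diet (6% peanut oil) at 0.25, 0.075 or 0.025% for five weeks, about 109.6, 34.5 or 11.2 mg/kg/day. Dietary cholesterol adjusted weekly (0.30–0.35%). Aortic balloon denudation on day 7 of dosing.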

Oryctolagus cuniculus [9] = assay: Compound was evaluated for rabbit serum cholesterol level at dose 110 mg/kg per day on day 35; format: functional; in short: as §4
Oryctolagus cuniculus [10] = assay: Compound was evaluated for rabbit serum cholesterol level at dose 35 mg/kg per day on day 7; format: functional; in short: as §4
Oryctolagus cuniculus [11] = assay: Compound was evaluated for rabbit serum cholesterol level at dose 110 mg/kg per day on day 7; format: functional; in short: as §4
[12] = molecular target: T1, Sterol O-acyltransferase 1 (Rattus norvegicus); assay: (§5) In vitro percentage inhibition against acyl coenzyme A:cholesterol acyltransferase derived from rat adrenals; set-up: concentration or dose not given beside the values; settings: concentration not given here; in short: as §1
Oryctolagus cuniculus [13] = assay: Compound was evaluated for rabbit serum cholesterol level at dose 35 mg/kg per day on day 0; format: functional; in short: as §4
Oryctolagus cuniculus [14] = assay: Compound was evaluated for rabbit serum cholesterol levels for a dose of 110 mg/kg per day on day 21; format: functional; in short: as §4
Oryctolagus cuniculus [15] = assay: Compound was evaluated for rabbit serum cholesterol level at dose 11 mg/kg per day on day 7; format: functional; in short: as §4
Oryctolagus cuniculus [16] = assay: Compound was evaluated for rabbit serum cholesterol level at dose 35 mg/kg per day on day 35; format: functional; in short: as §4
Oryctolagus cuniculus [17] = assay: Compound was evaluated for rabbit serum cholesterol level at dose 110 mg/kg per day on day 0; format: functional; in short: as §4
Oryctolagus cuniculus [18] = assay: Compound was evaluated for rabbit serum cholesterol level at dose 11 mg/kg per day on day 35; format: functional; in short: as §4
Oryctolagus cuniculus [19] = assay: Compound was evaluated for rabbit serum cholesterol level at dose 11 mg/kg per day on day 21; format: functional; in short: as §4
Oryctolagus cuniculus [20] = assay: Compound was evaluated for rabbit serum cholesterol level at dose 35 mg/kg per day on day 21; format: functional; in short: as §4
[21] = molecular target: T1, Sterol O-acyltransferase 1 (Rattus norvegicus); assay: In vitro percentage inhibition against Acyl coenzyme A:cholesterol acyltransferase derived from rat adrenals; set-up: concentration or dose not given beside the values; settings: concentration not given here; in short: as §1
[22] = molecular target: T2, Sterol O-acyltransferase 1; assay: In vitro inhibitory concentration against Acyl coenzyme A:cholesterol acyltransferase derived from rat adrenals; in short: as §3
[23] = molecular target: T1, Sterol O-acyltransferase 1 (Rattus norvegicus); assay: as §5; settings: concentration not given here
In short: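 Rat adrenals homogenized in 0.2 M KH2PO4 (pH 7.4), spun at 1000g for 15 min at 5 °C; supernatant used as enzyme. Preincubated with BSA and test compound (final 5.2 µg/mL) at 37 °C for 10 min, then [14C]oleoyl-CoA (0.4 µCi) added for 30 min at 37 °C. Cholesteryl ester isolated by TLC and counted. Mean percent inhibition versus control without compound.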

In the case of `CCCCCN(CCCCC)C(=O)Nc1ccc(C)cc1C`, the inhibition [1] is reported as 90%, the LS [2] is reported as 49% and the IC50 [3] is reported as 0.952 µM. It also gave an SS [4] of 82%.

In the case of `CCCCN(C(=O)Nc1ccc(C)cc1C)c1ccccc1`, the inhibition [1] is reported as 70%, the LS [2] is reported as 107% and the IC50 [3] is reported as 21.4 µM. It also gave an SS [4] of 99%.

`CCCCCCCN(Cc1cccs1)C(=O)Nc1cc(C)c(C)cc1C` was tested, and the LS [2] was 25%, the IC50 [3] was 1.45 µM and the SS [4] was 54%.

`CCCCCCCN(Cc1ccco1)C(=O)Nc1cc(C)c(C)cc1C` showed an inhibition [5] of 94%, an LS [2] of 38% and an SS [4] of 44%.

With `O=C(Nc1ccc([N+](=O)[O-])cc1)N(Cc1ccccc1)Cc1ccccc1` the inhibition [6] was 52%.

`CCCCN(Cc1ccccc1)C(=O)Nc1ccc(C)cc1C` showed an IC50 [7] of 4.8 µM, an SC (Oryctolagus cuniculus [8]) of 307 mg/dL and an SC (Oryctolagus cuniculus [9]) of 405 mg/dL. The SC (Oryctolagus cuniculus [10]) was 255 mg/dL, the SC (Oryctolagus cuniculus [11]) was 230 mg/dL and the inhibition [12] was 91%. The SC (Oryctolagus cuniculus [13]) was 270 mg/dL, the SC (Oryctolagus cuniculus [14]) was 343 mg/dL and the LS [2] was 75%. The SC (Oryctolagus cuniculus [15]) was 340 mg/dL, the SS [4] was 70% and the SC (Oryctolagus cuniculus [16]) was 488 mg/dL. It also gave an SC (Oryctolagus cuniculus [17]) of 278 mg/dL, an SC (Oryctolagus cuniculus [18]) of 722 mg/dL and an SC (Oryctolagus cuniculus [19]) of 556 mg/dL. It also gave an SC (Oryctolagus cuniculus [20]) of 357 mg/dL.

Work on `CCCCCCCCCCN(CCCCCCCCCC)C(=O)Nc1ccc(C)cc1C` yielded an inhibition [21] of 64%, an LS [2] of 66% and an SS [4] of 71%. The IC50 [22] was 0.63 µM.

In the case of `CCCCN(CCCC)C(=O)Nc1ccc(OCC)cc1`, the inhibition [23] is reported as 79%.
